Values after ≈ are worked out from the molar mass of the structure shown.

For series [1], the target named is T1, Cytochrome P450 11B2, mitochondrial (Homo sapiens, UniProt P19099).
T1 sequence (P19099 whole entry): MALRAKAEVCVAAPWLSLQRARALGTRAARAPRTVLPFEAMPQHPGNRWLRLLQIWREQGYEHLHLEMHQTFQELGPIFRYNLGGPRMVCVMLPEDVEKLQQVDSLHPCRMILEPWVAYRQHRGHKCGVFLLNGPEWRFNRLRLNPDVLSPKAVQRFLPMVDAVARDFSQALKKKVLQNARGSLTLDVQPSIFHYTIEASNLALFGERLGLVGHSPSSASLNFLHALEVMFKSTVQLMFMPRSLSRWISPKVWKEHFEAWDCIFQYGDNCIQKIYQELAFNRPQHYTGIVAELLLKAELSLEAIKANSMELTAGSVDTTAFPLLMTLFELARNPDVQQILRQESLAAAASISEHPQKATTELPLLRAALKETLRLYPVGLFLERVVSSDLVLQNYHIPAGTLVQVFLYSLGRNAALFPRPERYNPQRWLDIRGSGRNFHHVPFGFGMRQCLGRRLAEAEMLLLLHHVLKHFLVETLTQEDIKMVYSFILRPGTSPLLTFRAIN
The series can be described thus: Inhibition of CYP11B2 in human […] cells assessed as decrease in […] aldosterone secretion after 24 hrs by RIA. The format is cell-based.

Series [2] addresses T1, Cytochrome P450 11B2, mitochondrial. Put plainly: Inhibition of human recombinant CYP11B2 using 11-deoxycorticosterone as substrate after 2 hrs by scintillation proximity assay.
The species entered for a further series is Homo sapiens. The series can be described thus: Selectivity ratio of IC50 for human recombinant CYP11B1 to IC50 for human recombinant CYP11B2.
In a further series the target is T2, CYP19 (aromatase) (Homo sapiens, UniProt P11511).
T2 sequence (P11511 whole entry): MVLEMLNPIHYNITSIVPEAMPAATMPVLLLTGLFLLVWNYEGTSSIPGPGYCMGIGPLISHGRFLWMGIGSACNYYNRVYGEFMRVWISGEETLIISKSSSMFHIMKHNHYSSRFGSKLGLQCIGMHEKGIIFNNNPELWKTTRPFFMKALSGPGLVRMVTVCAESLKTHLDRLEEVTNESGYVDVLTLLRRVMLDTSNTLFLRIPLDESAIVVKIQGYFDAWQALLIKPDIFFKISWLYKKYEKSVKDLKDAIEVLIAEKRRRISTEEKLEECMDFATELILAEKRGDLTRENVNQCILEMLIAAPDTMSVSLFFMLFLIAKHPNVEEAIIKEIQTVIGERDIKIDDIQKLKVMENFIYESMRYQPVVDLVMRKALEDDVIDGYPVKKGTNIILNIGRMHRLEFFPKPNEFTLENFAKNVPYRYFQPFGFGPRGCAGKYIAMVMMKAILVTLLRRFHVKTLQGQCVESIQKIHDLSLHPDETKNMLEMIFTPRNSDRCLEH
The series can be described thus: Inhibition of human CYP19 at 10 uM preincubated for 10 mins with NADPH followed by protein addition measured after 90 mins by fluorometric analysis.

Series [3] is described as follows: Half life in rat liver microsomes after 30 mins by LC/MS/MS analysis. The format is ADME.
A short description of series [4]: Half life in human liver microsomes after 30 mins by LC/MS/MS analysis. The format is ADME.
The target in series [5] is T3, Cytochrome P450 11B2, mitochondrial (Rattus norvegicus, UniProt P30099).
T3 sequence (P30099 whole entry): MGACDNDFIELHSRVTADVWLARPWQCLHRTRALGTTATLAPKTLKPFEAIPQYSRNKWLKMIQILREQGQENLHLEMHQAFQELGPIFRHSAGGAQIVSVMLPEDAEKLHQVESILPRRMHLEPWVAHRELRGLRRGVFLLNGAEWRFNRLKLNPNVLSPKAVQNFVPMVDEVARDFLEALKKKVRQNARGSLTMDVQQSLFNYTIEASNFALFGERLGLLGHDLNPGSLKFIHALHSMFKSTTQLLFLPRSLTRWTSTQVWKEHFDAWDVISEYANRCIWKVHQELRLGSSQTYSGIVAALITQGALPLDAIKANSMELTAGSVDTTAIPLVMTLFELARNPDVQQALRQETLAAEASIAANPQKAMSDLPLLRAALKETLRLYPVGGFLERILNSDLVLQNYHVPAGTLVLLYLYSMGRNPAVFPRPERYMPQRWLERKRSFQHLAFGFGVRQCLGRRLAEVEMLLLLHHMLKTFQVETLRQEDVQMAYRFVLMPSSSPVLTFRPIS
Put plainly: Inhibition of recombinant rat CYP11B2 using 11-deoxycorticosterone as substrate after 2 hrs by scintillation proximity assay.

Series [6] can be described thus: Inhibition of CYP11B2 in cynomolgus monkey adrenal homogenates assessed as inhibition of aldosterone secretion. The format is tissue-based, Macaca fascicularis. The essentials:
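Cynomolgus monkey adrenal homogenates, with 11-DOC as substrate; aldosterone secretion inhibition determined as IC50.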

The species named for another series is Macaca fascicularis. Put plainly: Selectivity ratio of IC50 for cynomolgus monkey CYP11B1 to IC50 for cynomolgus monkey CYP11B2. The essentials: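 Adrenal homogenates from cynomolgus monkey (Macaca fascicularis) served as the enzyme source, with 11-DOC as substrate. CYP11B2 activity was read as aldosterone production and CYP11B1 activity as cortisol production. The value is the CYP11B1 IC50 divided by the CYP11B2 IC50.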

The target of series [7] is T4, Amine oxidase [flavin-containing] A (Homo sapiens, UniProt P21397).
T4 sequence (P21397 whole entry): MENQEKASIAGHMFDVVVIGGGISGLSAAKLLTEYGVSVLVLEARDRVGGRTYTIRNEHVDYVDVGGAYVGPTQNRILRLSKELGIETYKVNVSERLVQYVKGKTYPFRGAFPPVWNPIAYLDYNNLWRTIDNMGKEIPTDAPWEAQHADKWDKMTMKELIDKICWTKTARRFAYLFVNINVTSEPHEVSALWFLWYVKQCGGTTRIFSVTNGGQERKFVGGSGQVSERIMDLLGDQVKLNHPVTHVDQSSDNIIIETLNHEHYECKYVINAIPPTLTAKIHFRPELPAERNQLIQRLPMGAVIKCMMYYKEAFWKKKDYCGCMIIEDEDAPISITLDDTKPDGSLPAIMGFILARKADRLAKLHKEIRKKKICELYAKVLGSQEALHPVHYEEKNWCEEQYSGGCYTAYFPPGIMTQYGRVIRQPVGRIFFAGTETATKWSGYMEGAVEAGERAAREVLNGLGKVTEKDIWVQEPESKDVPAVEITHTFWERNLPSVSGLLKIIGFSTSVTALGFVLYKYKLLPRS
The series can be described thus: Inhibition of MAO-A (unknown origin).

The nature of series [8]: Equilibrium solubility of the compound in buffer at pH 6.8. The series is classed as physicochemical. The essentials:
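Equilibrium solubility measured in buffer at pH 6.8.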

Series [9] in a line: Clearance in continuous angiotensin-2 infusion Sprague-Dawley rat model at 3 mg/kg, po and 1 mg/kg, iv. The format is ADME, organism-based. The note with it: in vivo.
Series [10] is described as follows: Oral bioavailability in continuous angiotensin 2 infusion Sprague-Dawley rat model at 3 mg/kg. The series is classed as ADME, organism-based. Conditions: in vivo; call rule not given here. The method in brief:
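Male Sprague Dawley rats, 200–300 g. IV: 0.3 mg/1 mL/kg (free base) slow injection via jugular vein, n=2. Oral gavage at 1 mg/5 mL/kg or 3 mg/5 mL/kg in solution, n=3. Jugular catheter blood at 5 min (iv only), 0.25–8 h into EDTA; plasma after protein precipitation with acetonitrile containing internal standard, HPLC-MS; noncompartmental parameters.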

Series [11] can be described thus: Half life in continuous angiotensin 2 infusion Sprague-Dawley rat model at 3 mg/kg, po and 1 mg/kg, iv. The series is classed as ADME, organism-based. Conditions: in vivo.
The nature of series [12]: AUC (0 to 24 hrs) in Sprague-Dawley rat at 1 mg/kg, po. The note with it: in vivo.

Regarding `Cn1c(-c2cccnc2)c(C#N)c2ccccc21`, the half-maximal inhibitory concentration (IC50) was 90 nM in series [1], 11 nM in series [2], 10.9 µM in [5] and 9 nM in [6]. In addition, the Ratio IC50 in the series listed under Homo sapiens worked out at 56; in the series listed under Macaca fascicularis, 396. This compound also showed an inhibition at 1.5 h, 10 µM against CYP19 (aromatase) of 58%. For the same compound, the half-life came to 30 min in series [3] and 10 min in [4].
In the case of `CCS(=O)(=O)Nc1cncc(-c2c(C#N)c3ccccc3n2C)c1`, in series [1], the IC50 was 380 nM.
Consider `CN(C)S(=O)(=O)Oc1cncc(-c2c(C#N)c3ccccc3n2C)c1`, for which the IC50 in series [1] is 39 nM; in series [2] it was 2 nM; in series [5], 2 µM; in series [7], above 10000 nM. Besides, in the series listed under Homo sapiens, the Ratio IC50 turned out to be 103. Further, the inhibition at 1.5 h, 10 µM on CYP19 (aromatase) is 27%. Also, the half-life in series [3] was 1 min; in series [4] it was 3 min.
Turning to `Cn1c(-c2cccnc2)c(C#N)c2ccc(Cl)cc21`, the half-inhibitory concentration (IC50) in [1] was found to be 4 nM; in [2], 2.5 nM; in [5] it was 8 µM; in [7], 210 nM. In addition, the Ratio IC50 in the series filed under Homo sapiens worked out at 43. The same compound returned an inhibition at 1.5 h, 10 µM on CYP19 (aromatase) of 47%. The results for the half-life in series [3] and in [4] were 47 min and 259 min, respectively.
For `CCS(=O)(=O)Nc1cncc(-c2c(C#N)c3ccc(Cl)cc3n2C)c1`, the results for the IC50 in series [1], in series [2] and in series [5] were 13 nM, 11 nM and 53.1 µM, respectively. Also, the Ratio IC50 in the series filed under Homo sapiens stood at 43; in the series filed under Macaca fascicularis it was 636. This compound gave an inhibition at 1.5 h, 10 µM against CYP19 (aromatase) of 15%. In addition, the half-life is 176 min in [3] and above 400 min in series [4]. Besides, in series [7] (human), the “inhibition (INH)” value is recorded as “Not Active”.
As to `Cc1c(-c2cccnc2)[nH]c2ccccc12`, the IC50 was 21 nM in series [1], 3 nM in [2] and 3.9 µM in [5]. For the same compound, the Ratio IC50 in the series listed under Homo sapiens was 27. In addition, the inhibition at 1.5 h, 10 µM against CYP19 (aromatase) is 94%.
On to `CCS(=O)(=O)NCc1cncc(-c2cc3cnc(Cl)cc3n2C)c1`, for which the half-inhibitory concentration (IC50) came out at 169 nM in series [1] and 22 nM in [2]. For the same compound, the Ratio IC50 in the series listed under Homo sapiens is 21.
`CCS(=O)(=O)NCc1cncc(-c2cc3ccc(Cl)nc3n2C)c1`: the IC50 in series [1] amounted to 7 nM; in [2], 1.1 nM; in series [6], 6 nM. In addition, the Ratio IC50 in the series listed under Homo sapiens amounted to 86; in the series listed under Macaca fascicularis, 99. The inhibition at 1.5 h, 10 µM against CYP19 (aromatase) stood at 11%. For the same compound, the half-life in [3] was 40 min; in series [4] it was 21 min; in series [11], 24 min. In [8], this compound yielded a thermodynamic solubility of 450 µM (≈ 164 µg/mL). Further, the clearance in series [9] was 68 mL/min/kg. Besides, in series [10], the bioavailability is 100%. The compound further gave an area under the curve AUC(0-t) at 24 h in [12] of 0.75 µM·h.
For `Cc1c(-c2cccnc2)n(C)c2ccccc12`, the half-maximal inhibitory concentration (IC50) in series [1] came to 9 nM; in series [2], 1.4 nM. In the series listed under Homo sapiens, the Ratio IC50 amounted to 38. In addition, at CYP19 (aromatase), the inhibition at 1.5 h, 10 µM is 91%. Further, the results for the half-life in [3] and in series [4] were 5 min and 12 min, respectively.
